Experimental data as given in ChEMBL document CHEMBL1144990, “Alpha1-adrenoceptor antagonists. 6. Structural optimization of pyridazinone-arylpiperazines. Study of the influence on affinity and selectivity of cyclic substituents at the pyridazinone ring and alkoxy groups at the arylpiperazine moiety” (J Med Chem, 2003).

What was measured:
[1] = target: T1, 5-hydroxytryptamine receptor 1A (Rattus norvegicus, UniProt P19327); experiment: Displacement of [3H]8-OH-DPAT from 5-hydroxytryptamine 1A receptor of rat cortex membranes; assay type: cell membranes, Membrane
T1 sequence (P19327 whole entry): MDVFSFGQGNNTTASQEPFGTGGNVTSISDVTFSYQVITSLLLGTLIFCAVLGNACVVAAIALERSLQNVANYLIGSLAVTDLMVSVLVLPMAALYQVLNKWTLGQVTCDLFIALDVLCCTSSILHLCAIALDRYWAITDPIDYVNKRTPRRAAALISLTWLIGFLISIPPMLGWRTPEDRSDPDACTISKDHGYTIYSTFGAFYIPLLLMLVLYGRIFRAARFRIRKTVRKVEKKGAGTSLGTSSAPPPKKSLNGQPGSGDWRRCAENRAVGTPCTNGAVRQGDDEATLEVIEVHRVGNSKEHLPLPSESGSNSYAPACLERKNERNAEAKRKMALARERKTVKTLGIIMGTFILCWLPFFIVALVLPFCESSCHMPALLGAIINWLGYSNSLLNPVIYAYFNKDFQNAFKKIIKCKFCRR
How it was run: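 Competition binding with seven drug concentrations, each in triplicate, across three separate experiments. IC50 values were converted to Ki by the Cheng–Prusoff equation, Ki = IC50/(1 + [L]/Kd), where [L] is the radioligand concentration and Kd its dissociation constant. Ki is reported as mean ± SD.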

[2] = target: T2, Adrenergic receptor alpha-1 (Rattus norvegicus, UniProt P15823+P23944+P43140); experiment: Binding affinity for Alpha-1 adrenergic receptor in rat cortex membranes using [3H]-prazosin as radioligand; assay type: cell membranes
T2 sequence (P15823 whole entry): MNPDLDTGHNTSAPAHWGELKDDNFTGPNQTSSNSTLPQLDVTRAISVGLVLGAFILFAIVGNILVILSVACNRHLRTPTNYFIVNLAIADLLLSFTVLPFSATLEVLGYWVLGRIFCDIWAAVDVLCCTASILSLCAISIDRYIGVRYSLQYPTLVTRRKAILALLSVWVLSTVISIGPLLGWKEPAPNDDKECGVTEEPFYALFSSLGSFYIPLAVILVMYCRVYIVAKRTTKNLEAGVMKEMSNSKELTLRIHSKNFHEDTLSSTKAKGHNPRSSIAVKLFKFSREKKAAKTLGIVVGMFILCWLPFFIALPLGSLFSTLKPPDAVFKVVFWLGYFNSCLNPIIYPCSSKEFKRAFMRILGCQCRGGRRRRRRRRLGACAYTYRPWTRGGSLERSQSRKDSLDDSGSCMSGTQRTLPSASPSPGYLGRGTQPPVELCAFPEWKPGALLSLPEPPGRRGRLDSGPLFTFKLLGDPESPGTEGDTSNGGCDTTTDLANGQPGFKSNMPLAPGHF
T2 sequence (P23944 whole entry): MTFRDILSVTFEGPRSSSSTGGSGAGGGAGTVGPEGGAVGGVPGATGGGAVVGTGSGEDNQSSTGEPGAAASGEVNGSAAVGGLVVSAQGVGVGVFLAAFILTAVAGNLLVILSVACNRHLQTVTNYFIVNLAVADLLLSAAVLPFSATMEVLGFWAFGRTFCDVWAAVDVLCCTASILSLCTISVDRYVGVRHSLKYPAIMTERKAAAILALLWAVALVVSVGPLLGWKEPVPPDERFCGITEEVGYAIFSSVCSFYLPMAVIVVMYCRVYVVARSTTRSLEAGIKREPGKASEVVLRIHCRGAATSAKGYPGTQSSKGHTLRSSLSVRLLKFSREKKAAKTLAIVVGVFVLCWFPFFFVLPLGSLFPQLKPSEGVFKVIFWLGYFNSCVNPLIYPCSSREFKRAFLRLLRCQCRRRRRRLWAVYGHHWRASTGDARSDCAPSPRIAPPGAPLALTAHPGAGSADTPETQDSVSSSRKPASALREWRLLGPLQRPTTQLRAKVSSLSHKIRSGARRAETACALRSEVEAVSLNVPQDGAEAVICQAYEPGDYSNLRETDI
T2 sequence (P43140 whole entry): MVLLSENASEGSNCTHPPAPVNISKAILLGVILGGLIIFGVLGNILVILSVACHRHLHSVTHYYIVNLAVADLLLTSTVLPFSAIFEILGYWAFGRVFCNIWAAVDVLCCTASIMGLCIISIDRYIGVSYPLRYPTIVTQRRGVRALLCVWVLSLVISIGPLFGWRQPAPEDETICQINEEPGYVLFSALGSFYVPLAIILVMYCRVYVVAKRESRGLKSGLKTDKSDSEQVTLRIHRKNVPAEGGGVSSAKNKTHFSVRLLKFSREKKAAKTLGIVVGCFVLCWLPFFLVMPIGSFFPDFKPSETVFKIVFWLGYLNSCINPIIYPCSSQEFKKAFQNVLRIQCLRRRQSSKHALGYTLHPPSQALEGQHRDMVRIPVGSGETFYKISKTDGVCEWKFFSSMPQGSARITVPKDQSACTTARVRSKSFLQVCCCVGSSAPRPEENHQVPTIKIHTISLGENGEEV

[3] = target: T3, Adrenergic receptor alpha-2 (Rattus norvegicus, UniProt P22086+P19328+P22909); experiment: Binding affinity for Alpha-2 adrenergic receptor in rat cortex membranes using [3H]rauwolscine as radioligand; assay type: cell membranes
T3 sequence (P22086 whole entry): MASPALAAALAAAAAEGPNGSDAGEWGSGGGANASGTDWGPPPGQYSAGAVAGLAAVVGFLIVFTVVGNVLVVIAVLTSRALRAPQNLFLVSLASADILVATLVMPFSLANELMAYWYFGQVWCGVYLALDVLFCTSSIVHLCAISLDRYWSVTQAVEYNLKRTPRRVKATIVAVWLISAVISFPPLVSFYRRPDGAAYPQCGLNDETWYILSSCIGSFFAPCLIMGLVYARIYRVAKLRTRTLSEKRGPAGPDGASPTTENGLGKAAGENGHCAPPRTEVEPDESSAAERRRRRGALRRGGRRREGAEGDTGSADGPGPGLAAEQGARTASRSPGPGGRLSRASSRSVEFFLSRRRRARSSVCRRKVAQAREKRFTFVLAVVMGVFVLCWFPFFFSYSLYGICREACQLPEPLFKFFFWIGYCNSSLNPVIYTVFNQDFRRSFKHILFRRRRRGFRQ
T3 sequence (P19328 whole entry): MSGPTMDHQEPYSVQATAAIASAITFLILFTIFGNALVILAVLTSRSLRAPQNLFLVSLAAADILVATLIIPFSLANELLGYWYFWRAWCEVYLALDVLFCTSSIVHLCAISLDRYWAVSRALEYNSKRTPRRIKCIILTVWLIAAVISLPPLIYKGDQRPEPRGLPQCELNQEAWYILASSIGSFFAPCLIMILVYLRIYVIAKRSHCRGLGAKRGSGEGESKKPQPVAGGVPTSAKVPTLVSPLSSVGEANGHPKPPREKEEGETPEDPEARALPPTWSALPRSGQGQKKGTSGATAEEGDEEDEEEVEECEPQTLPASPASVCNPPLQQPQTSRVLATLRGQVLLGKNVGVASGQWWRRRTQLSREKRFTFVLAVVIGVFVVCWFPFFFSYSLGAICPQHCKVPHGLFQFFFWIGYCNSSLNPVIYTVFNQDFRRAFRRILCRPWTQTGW
T3 sequence (P22909 whole entry): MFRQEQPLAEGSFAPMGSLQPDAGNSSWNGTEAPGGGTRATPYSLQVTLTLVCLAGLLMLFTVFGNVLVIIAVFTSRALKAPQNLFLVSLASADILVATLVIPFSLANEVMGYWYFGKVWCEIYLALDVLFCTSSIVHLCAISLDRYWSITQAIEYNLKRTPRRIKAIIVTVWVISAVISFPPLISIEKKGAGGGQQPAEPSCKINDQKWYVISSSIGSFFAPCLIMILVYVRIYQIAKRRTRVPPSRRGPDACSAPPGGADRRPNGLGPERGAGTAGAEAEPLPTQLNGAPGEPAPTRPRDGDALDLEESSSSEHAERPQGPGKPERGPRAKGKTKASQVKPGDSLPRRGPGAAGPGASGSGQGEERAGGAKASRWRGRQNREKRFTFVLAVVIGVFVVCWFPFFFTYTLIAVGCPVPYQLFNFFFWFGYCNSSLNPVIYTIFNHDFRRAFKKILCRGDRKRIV

[4] = target: T2, Adrenergic receptor alpha-1; experiment: Intrinsic activity towards Alpha-1 adrenergic receptor by the displacement of [3H]prazosin from rat cerebral cortex membrane in presence of 1 nM GTP.; assay type: tissue-based
[5] = target: T2, Adrenergic receptor alpha-1; experiment: Intrinsic activity towards Alpha-1 adrenergic receptor by the displacement of [3H]prazosin from rat cerebral cortex membrane in absence of 1 nM GTP; assay type: tissue-based
[6] = target: Adrenergic receptor alpha-1 (Rattus norvegicus) (UniProt P15823+P23944+P43140)

| Ki [1] | Ki [2] | Ki [3] | Ki [4] | Ki [5] | GTP shift [6] | Structure (SMILES) |
| --- | --- | --- | --- | --- | --- | --- |
| 11.1 nM | 1.68 nM | 0.85 nM |  |  |  | COc1ccccc1N1CCN(CCCCCCCn2ncc(N3CCN(CC4COc5ccccc5O4)CC3)c(Cl)c2=O)CC1 (configuration not stated) |
| 0.82 nM |  |  |  |  |  | CCOc1ccccc1OCCN1CCN(c2cnn(CCCCCCCN3CCN(c4ccccc4OC)CC3)c(=O)c2Cl)CC1 |
| 0.9 nM |  |  | 0.081 nM | 0.047 nM | 1.7 | CC(C)Oc1ccccc1N1CCN(CCCCCCCn2ncc(N3CCN(C(=O)c4ccco4)CC3)c(Cl)c2=O)CC1 |
| 2.54 nM |  |  | 0.22 nM | 0.28 nM | 0.8 | CCOc1ccccc1OCCN1CCN(c2cnn(CCCCCCCN3CCN(c4ccccc4OC(C)C)CC3)c(=O)c2Cl)CC1 |
| 49.8 nM | 0.42 nM | 2.16 nM |  |  |  | CCOc1ccccc1N1CCN(CCCCCCCn2ncc(N3CCN(CC4COc5ccccc5O4)CC3)c(Cl)c2=O)CC1 (configuration not stated) |
|  |  |  |  |  | 1.2 | COc1cc2nc(N3CCN(C(=O)c4ccco4)CC3)nc(N)c2cc1OC |
| 0.35 nM | 0.23 nM | 0.8 nM |  |  |  | CCOc1ccccc1N1CCN(CCCCCCCn2ncc(Cl)c(N3CCN(C(=O)c4ccco4)CC3)c2=O)CC1 |
| 2.47 nM | 0.31 nM | 3.34 nM | 0.33 nM | 0.23 nM | 1.4 | CC(C)Oc1ccccc1N1CCN(CCCCCCCn2ncc(N3CCN(CC4COc5ccccc5O4)CC3)c(Cl)c2=O)CC1 (configuration not stated) |
| 1.16 nM | 0.08 nM | 0.66 nM |  |  |  | CC(C)Oc1ccccc1N1CCN(CCCCCCCn2ncc(Cl)c(N3CCN(C(=O)c4ccco4)CC3)c2=O)CC1 |
|  | 1.45 nM |  |  |  |  | COc1ccccc1OCCN1CCN(c2cnn(CCCCCCCN3CCN(c4ccccc4OC)CC3)c(=O)c2Cl)CC1 |
| 1.02 nM | 0.43 nM | 2.4 nM |  |  |  | CCOc1ccccc1N1CCN(CCCCCCCn2ncc(Cl)c(N3CCN(CC4COc5ccccc5O4)CC3)c2=O)CC1 (configuration not stated) |
| 1.32 nM |  |  |  |  |  | CCOc1ccccc1OCCN1CCN(c2cnn(CCCCCCCN3CCN(c4ccccc4OCC)CC3)c(=O)c2Cl)CC1 |
| 0.4 nM | 0.54 nM | 1.45 nM |  |  |  | COc1ccccc1N1CCN(CCCCCCCn2ncc(Cl)c(N3CCN(CC4COc5ccccc5O4)CC3)c2=O)CC1 (configuration not stated) |
| 1.52 nM | 0.32 nM | 13.4 nM |  |  |  | CC(C)Oc1ccccc1N1CCN(CCCCCCCn2ncc(Cl)c(N3CCN(CC4COc5ccccc5O4)CC3)c2=O)CC1 (configuration not stated) |
| 0.42 nM | 0.37 nM | 1.23 nM |  |  |  | COc1ccccc1N1CCN(CCCCCCCn2ncc(Cl)c(N3CCN(C(=O)c4ccco4)CC3)c2=O)CC1 |
